Tests used:
[1] = target: T1, D(4) dopamine receptor (Homo sapiens, UniProt P21917); assay: Binding affinity against human Dopamine receptor D4 by [3H]-spiperone displacement.
T1 sequence (P21917 whole entry): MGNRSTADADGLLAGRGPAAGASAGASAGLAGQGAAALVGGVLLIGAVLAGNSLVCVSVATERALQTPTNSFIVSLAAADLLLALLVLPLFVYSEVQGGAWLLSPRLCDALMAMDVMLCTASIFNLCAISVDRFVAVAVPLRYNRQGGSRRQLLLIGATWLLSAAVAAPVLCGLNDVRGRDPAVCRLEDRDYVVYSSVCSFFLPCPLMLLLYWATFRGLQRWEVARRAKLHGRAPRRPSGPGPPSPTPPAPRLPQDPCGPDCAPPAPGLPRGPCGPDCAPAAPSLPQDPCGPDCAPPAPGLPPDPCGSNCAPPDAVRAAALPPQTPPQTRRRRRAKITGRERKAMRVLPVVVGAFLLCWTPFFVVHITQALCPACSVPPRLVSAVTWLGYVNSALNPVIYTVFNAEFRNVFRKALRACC

[2] = target: T2, D(4) dopamine receptor (Homo sapiens) (UniProt P21917); assay: D4 efficacy against human Dopamine receptor D4 expressed in HEK293 cells; assay type: functional, cell-based
T2 sequence (whole entry): T1 sequence (P21917 whole entry)

[3] = target: T1, D(4) dopamine receptor; assay: Effective concentration against human Dopamine receptor D4
[4] = target: D(2) dopamine receptor (Homo sapiens, UniProt P14416); assay: Binding affinity against human Dopamine receptor D2 using [3H]spiperone as radioligand
[5] = target: T1, D(4) dopamine receptor; assay: D4 efficacy was measured using recombinant human Dopamine receptor D4 expressed in HEK293 cells; assay type: cell-based
Summary of the method: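 Human D4.4 co-expressed with Gαq05 in HEK293 cells, seeded at 20 000 cells/well and cultured 2 days. Loaded 1 h at room temperature with 4 μM Fluo-4 and 0.04% Pluronic F-127 in DPBS, then washed. Compound added on FLIPR and calcium fluorescence read for 3 min. EC50 is the concentration giving 50% signal; efficacy is % activation relative to 10 μM dopamine; n ≥ 3.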

[6] = target: T2, D(4) dopamine receptor (Homo sapiens); assay: D4 efficacy was measured using recombinant human D4 receptor expressed in HEK293 cells; assay type: functional, cell-based
Summary of the method: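 Human D4.4 coexpressed with Gαq05 in HEK293 cells, plated 20 000 cells/well and cultured 2 days. Cells loaded 1 h at room temperature with 4 μM Fluo-4 plus 0.04% Pluronic F-127 in DPBS, washed four times. Compound added on FLIPR and calcium fluorescence recorded for 3 min. Data normalized to 10 μM dopamine response. EC50 is concentration giving 50% signal. n ≥ 3, ±SEM.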

D(2) dopamine receptor, sequence (P14416 whole entry): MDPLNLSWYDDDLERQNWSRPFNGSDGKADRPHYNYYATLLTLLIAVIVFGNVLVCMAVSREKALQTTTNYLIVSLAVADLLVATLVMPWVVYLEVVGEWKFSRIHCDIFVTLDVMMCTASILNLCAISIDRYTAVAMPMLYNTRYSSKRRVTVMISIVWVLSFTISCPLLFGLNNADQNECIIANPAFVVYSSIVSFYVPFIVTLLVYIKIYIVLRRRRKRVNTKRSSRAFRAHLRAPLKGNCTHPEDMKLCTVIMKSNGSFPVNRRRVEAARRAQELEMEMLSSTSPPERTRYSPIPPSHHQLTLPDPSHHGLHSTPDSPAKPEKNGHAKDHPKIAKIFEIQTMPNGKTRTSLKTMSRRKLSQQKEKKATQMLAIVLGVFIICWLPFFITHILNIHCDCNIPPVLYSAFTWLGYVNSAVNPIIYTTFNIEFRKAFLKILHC

Compound `Fc1ccc(N2CCN(Cc3nc4ccccc4[nH]3)CC2)cc1` has a Ki [1] of 79.6 nM and an Efficacy [2] of 9.9%.
Compound `Clc1ccccc1N1CCN(Cc2nc3ccccc3[nH]2)CC1` has a Ki [1] of 8.5 nM and an EC50 [3] of 1 nM.
With `Clc1ccccc1N1CCN(Cc2nc3ccc[nH]c-3n2)CC1` the Ki [1] was 719 nM, the EC50 [3] was 10000 nM and the Ki [4] was > 10000 nM.
`c1ccc(N2CCN(Cc3nc4ccccc4[nH]3)CC2)cc1` was tested, and the Ki [1] was 52 nM, the EC50 [3] was 10.1 nM and the Efficacy [2] was 37.5%.
For `Clc1ccc(N2CCN(Cc3nc4ccccc4[nH]3)CC2)cc1`, the Ki [1] was 14.8 nM, the Ki [4] was > 10000 nM and the Efficacy [2] was 4.7%.
With `c1ccc2[nH]c(CN3CCN(c4ccncc4)CC3)nc2c1` the Ki [1] was > 10000 nM and the Efficacy [2] was 4.8%.
Compound `COc1ccccc1N1CCN(Cc2nc3ccccc3[nH]2)CC1` has a Ki [1] of 4.3 nM and an EC50 [3] of 5.6 nM.
`c1ccc(N2CCN(Cc3nc4ccccc4[nH]3)CC2)nc1` [ABT-724] showed a Ki [1] of 167 nM and an EC50 [5] of 12.4 nM.
Work on `COc1ccc(N2CCN(Cc3nc4ccccc4[nH]3)CC2)cc1` yielded a Ki [1] of 20.4 nM and an Efficacy [2] of 4.8%.
With `COc1cccc(N2CCN(Cc3nc4ccccc4[nH]3)CC2)c1` the Ki [1] was 26.5 nM and the Efficacy [2] was 5%.
With `c1cncc(N2CCN(Cc3nc4ccccc4[nH]3)CC2)c1` the Ki [1] was 376 nM and the Efficacy [2] was 24.9%.
In the case of `Clc1ccc(N2CCN(Cc3cc4ccccn4n3)CC2)cc1`, the Ki [1] is reported as 2.7 nM, the EC50 [3] is reported as 154 nM and the Ki [4] is reported as 1310 nM.
`Clc1cccc(N2CCN(Cc3nc4ccccc4[nH]3)CC2)c1` was tested, and the Ki [1] was 9.6 nM, the Efficacy [6] was 3.8% and the Ki [4] was > 10000 nM.
